The results in this text go back to ChEMBL document CHEMBL4359929, “Piperidine and piperazine inhibitors of fatty acid amide hydrolase targeting excitotoxic pathology” (Bioorg Med Chem, 2019).

Activity calls are given as the source filed them.

For series [1], the target named is T1, Fatty-acid amide hydrolase 1 (Rattus norvegicus) (UniProt P97612).
T1 sequence (whole entry): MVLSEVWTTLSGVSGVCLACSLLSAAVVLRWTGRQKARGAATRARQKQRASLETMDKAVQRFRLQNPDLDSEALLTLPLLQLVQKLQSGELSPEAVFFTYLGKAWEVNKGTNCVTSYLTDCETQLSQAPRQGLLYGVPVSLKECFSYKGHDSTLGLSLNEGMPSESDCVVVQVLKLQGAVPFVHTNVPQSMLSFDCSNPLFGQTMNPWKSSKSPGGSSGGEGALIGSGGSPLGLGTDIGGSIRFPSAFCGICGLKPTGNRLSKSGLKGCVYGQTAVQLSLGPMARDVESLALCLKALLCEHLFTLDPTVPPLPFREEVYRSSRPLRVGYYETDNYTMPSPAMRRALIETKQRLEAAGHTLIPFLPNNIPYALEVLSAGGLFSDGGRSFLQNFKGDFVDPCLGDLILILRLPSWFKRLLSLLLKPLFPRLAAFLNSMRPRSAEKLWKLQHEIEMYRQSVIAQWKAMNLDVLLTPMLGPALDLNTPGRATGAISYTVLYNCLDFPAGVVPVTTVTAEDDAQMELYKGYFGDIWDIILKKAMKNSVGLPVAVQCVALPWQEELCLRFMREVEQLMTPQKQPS
Put plainly: Inhibition of FAAH in rat brain membrane at 1 to 10 uM incubated for 30 mins followed by incubation with FP-Rh probe for 45 mins by ABPP assay. The class given is cell membranes. A digest of the protocol: (§1)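 Gel-based competitive ABPP on rat brain membrane homogenates (10 mg/mL protein). Compound at 1 and 10 μM or DMSO for 30 min at room temperature, then 10 μM rhodamine-tagged fluorophosphonate probe for 45 min at room temperature. FAAH was run with a reference FAAH inhibitor at 10 μM as positive control. Serine hydrolase labelling read by in-gel fluorescence.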

Series [2] can be described thus: Selectivity ratio of IC50 for human full length ABHD6 expressed in Escherichia coli cells to IC50 for rat recombinant His/GST-tagged FAAH expressed in Escherichia coli cells by fluorescence based assay.
Series [3] can be described thus: Stability in mouse liver microsomes assessed as half life. The class given is ADME, Microsome. In a few lines:
(§2)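 Stability assessed as half-life in human, rat and mouse plasma and gastric fluid, and in human, rat and mouse liver microsomal preparations.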
(In general: Microsomes from liver hold many membrane-bound enzymes, among them those of drug oxidation.)

A short description of series [4]: Stability in rat gastric fluid assessed as half life. Format: ADME, tissue-based, Gastric juice. A digest of the protocol: as §2
The nature of series [5]: Stability in mouse plasma assessed as half life. The class given is ADME, cell-free. A digest of the protocol: as §2
A further series has as its system Hippocampus. In words: Neuroprotective activity against Sprague-Dawley rat hippocampus assessed as decrease in KA-induced excitotoxicity by measuring increase in GluR1 level at 3 to 30 uM preincubated for 1 hr followed by KA stimulation for 2 hrs in continued presence of compound followed by KA wash out and then further incubation with compound for 24 hrs by immunoblot analysis. The class given is functional, tissue-based. In a few lines: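 Sprague-Dawley rat hippocampal slices (400 μm, postnatal day 12) cultured 18–20 days at 37 °C, 5% CO2. Pretreated 60 min with 3–30 μM compound or 0.1% DMSO, then 60 μM kainic acid for 2 h with compound. Three washouts, then 24 h recovery with 30 μM compound. Harvested in groups of 7–9; GluR1, synaptophysin and synapsin IIb by immunoblot with optical density. Unpaired t-tests.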
In general terms: A western blot detects proteins with antibodies after separation by electrophoresis.

Series [6] can be described thus: Stability in human liver microsomes assessed as half life. The class given is ADME, Microsome. In a few lines:
as §2

For series [7], the target named is Cannabinoid receptor 1 (Rattus norvegicus) (UniProt P20272). Put plainly: Displacement of [3H]CP55940 from CB1 receptor in rat brain by competition-equilibrium binding analysis. Background: Displacement assays read how much labelled ligand stays bound in the presence of the test substance.
Cannabinoid receptor 1 (Rattus norvegicus), sequence (P20272 whole entry, looked up): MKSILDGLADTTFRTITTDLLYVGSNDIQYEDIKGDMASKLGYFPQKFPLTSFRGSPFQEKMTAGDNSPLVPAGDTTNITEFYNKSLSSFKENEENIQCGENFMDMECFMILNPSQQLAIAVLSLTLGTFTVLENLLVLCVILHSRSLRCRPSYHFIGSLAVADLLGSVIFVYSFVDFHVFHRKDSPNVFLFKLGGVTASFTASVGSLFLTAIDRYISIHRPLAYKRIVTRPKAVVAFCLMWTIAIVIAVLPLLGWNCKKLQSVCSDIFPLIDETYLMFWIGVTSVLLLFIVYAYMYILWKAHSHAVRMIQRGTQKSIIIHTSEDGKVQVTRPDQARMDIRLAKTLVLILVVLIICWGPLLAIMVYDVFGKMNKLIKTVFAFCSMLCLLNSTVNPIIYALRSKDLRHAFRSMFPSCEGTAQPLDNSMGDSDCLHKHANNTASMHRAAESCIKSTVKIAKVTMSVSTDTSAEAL
Series [8] deals with T2, Monoacylglycerol lipase ABHD6 (Rattus norvegicus) (UniProt Q5XI64).
T2 sequence (whole entry): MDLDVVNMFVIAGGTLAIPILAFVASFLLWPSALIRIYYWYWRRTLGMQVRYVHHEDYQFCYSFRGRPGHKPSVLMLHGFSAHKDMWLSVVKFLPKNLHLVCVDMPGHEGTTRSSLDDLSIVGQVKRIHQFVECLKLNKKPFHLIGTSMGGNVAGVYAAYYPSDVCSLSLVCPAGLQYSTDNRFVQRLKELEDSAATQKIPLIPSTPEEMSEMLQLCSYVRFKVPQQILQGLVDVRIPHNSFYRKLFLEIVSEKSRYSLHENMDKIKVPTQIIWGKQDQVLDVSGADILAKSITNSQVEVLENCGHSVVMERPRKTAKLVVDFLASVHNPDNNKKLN
Put plainly: Inhibition of ABHD6 in rat brain membrane at 1 to 10 uM incubated for 30 mins followed by incubation with FP-Rh probe for 45 mins by ABPP assay. Format: cell membranes. A digest of the protocol:
as §1

Series [9] is described as follows: Stability in human plasma assessed as half life. The class given is ADME, cell-free. In a few lines: as §2
The target in series [10] is T3, Monoglyceride lipase (Rattus norvegicus) (UniProt Q8R431).
T3 sequence (whole entry): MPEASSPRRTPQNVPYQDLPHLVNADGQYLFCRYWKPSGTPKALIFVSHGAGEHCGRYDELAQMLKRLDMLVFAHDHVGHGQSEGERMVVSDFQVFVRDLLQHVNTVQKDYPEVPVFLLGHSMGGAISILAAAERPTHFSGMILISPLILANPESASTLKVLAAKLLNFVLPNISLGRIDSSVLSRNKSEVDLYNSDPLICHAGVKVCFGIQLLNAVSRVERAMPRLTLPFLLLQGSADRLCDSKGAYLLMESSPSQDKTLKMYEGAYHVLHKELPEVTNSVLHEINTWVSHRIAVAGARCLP
In words: Inhibition of MGL in rat brain membrane at 1 to 10 uM incubated for 30 mins followed by incubation with FP-Rh probe for 45 mins by ABPP assay. Format: cell membranes. In a few lines: as §1

The next series addresses T4, Monoglyceride lipase (Homo sapiens, UniProt Q99685).
T4 sequence (Q99685 whole entry): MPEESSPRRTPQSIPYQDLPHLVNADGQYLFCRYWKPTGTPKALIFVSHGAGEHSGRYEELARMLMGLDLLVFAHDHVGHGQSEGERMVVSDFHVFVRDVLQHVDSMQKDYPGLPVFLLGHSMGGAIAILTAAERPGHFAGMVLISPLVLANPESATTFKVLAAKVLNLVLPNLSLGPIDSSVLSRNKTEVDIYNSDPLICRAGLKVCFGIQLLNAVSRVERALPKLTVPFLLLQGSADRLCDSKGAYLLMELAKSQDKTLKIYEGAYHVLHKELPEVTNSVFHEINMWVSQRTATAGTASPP
Put plainly: Inhibition of human recombinant His-tagged MGL expressed in Escherichia coli BL21 DE3 cells using AHMMCE as substrate preincubated with enzyme for 15 mins followed by substrate addition and measured after every 15 mins for 3 hrs by fluorescence based assay. In a few lines:
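Fluorescent enzyme assay in throughput format. Human recombinant FAAH or purified rat FAAH used arachidonoyl 7-amino-4-methylcoumarin amide as substrate; human recombinant MGL was run by a similar fluorometric procedure.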

Series [11] in a line: Stability in rat plasma assessed as half life. Format: ADME, cell-free. A digest of the protocol: as §2
Series [12] can be described thus: Stability in human gastric fluid assessed as half life. The class given is ADME, tissue-based, Gastric juice. A digest of the protocol:
as §2

For series [13], the target named is Cannabinoid receptor 2 (Mus musculus) (UniProt P47936). In words: Displacement of [3H]CP55940 from mouse CB2 receptor expressed in HEK293 cells by competition-equilibrium binding analysis. The class given is cell-based. A digest of the protocol: (§3)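 HEK293 cell membranes expressing mouse or human CB2; competition-equilibrium binding against [3H]CP-55,940.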
Cannabinoid receptor 2 (Mus musculus), sequence (P47936 whole entry): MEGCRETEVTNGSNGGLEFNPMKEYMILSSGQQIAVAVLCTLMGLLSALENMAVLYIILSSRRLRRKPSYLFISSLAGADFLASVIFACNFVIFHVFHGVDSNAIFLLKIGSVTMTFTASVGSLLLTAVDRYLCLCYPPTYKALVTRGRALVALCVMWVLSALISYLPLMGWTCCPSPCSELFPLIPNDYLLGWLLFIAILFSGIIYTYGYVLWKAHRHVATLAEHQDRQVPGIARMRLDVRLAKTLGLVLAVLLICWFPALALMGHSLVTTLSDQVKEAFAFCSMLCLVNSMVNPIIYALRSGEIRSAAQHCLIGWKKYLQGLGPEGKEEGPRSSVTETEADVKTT

The target in series [14] is Cannabinoid receptor 2 (Homo sapiens) (UniProt P34972). In words: Displacement of [3H]CP55940 from human CB2 receptor expressed in HEK293 cells by competition-equilibrium binding analysis. The class given is cell-based. A digest of the protocol: as §3
Cannabinoid receptor 2 (Homo sapiens), sequence (P34972 whole entry): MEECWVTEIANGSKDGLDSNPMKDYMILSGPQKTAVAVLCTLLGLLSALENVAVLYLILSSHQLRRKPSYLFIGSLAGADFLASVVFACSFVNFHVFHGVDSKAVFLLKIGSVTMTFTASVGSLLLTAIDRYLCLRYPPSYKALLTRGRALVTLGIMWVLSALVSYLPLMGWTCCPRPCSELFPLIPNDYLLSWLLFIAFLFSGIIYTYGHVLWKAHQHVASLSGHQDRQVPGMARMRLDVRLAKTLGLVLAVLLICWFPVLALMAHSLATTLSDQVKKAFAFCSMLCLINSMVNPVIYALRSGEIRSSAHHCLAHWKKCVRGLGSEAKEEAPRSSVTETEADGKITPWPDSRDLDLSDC

As usually defined, the inhibition is the relative decrease from the control value, in per cent. Usually half-life stands for the time needed for the level to fall by half in the phase considered. A word on the IC50: it is the midpoint of a concentration-inhibition curve. On to `C[C@@H]1CN(c2ccc(F)cc2)CCN1C(=O)Oc1cccc(N2CCS(=O)(=O)CC2)c1`, for which the inhibition in [1] was 100%. Moreover, the Ratio IC50 in series [2] was above 1000. Besides, the half-life was 0.25 to 0.417 h in [3]; above 1 h in series [4]; above 1 h in series [5]; 0.25 to 0.417 h in series [6]; above 1 h in series [9]; above 1 h in [11]. In addition, the half-life in [12] was above 1 h. Moreover, the inhibition entry with Hippocampus was “Active”. Also, the outcome in [7], in series [13] and in [14] was inactive. In addition, the inhibition entry in series [8] and in [10] was “inactive” throughout. Moreover, the IC50 at Monoglyceride lipase is above 1000 nM.
Take `O=C(Oc1cccc(N2CCS(=O)(=O)CC2)c1)N1CCC(c2ccc(N3CCC3)cc2)CC1`: the inhibition in series [1] stood at 100%. Moreover, the Ratio IC50 in series [2] is above 1000. Moreover, the half-life in series [3] is 0.25 to 0.417 h; in series [4], above 1 h; in series [5], above 1 h; in series [6], 0.25 to 0.417 h; in series [9], above 1 h; in series [11], above 1 h. For the same molecule, the half-life in [12] was above 1 h. Also, in the series on Hippocampus, the inhibition entry is “Active”. The outcome in series [7], in series [13] and in series [14] was inactive. For the same molecule, the inhibition result in series [8] and in series [10] was “inactive” in each case. Further, the concentration for half-maximal inhibition (IC50) at Monoglyceride lipase is above 1000 nM.
